Measured values published in ChEMBL document CHEMBL3774344, “Role of a Preorganized Scaffold Presenting Four Residues of a GM-3 Lactone Mimetic on Melanoma Progression” (2016).
Activity calls are given as the source filed them. The rule behind the calls is not given here.

What was measured:
A-375 [1] = assay: Antimigratory activity against human A375 cells at 50 uM after 24 hrs in presence cancer associated fibroblast by 2D-migration assay; format: functional, cell-based
In short: (§1)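 A375 cells incubated under hypoxia (1% O2) with conditioned medium from CAFs (derived ex vivo from aggressive human melanoma) or HDFs, with or without 50 μM compound. Cells then assayed for 2D migration or invasion through reconstituted Matrigel barrier in Boyden chambers.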

A-375 [2] = assay: Inhibition of cell adhesion in human A375 cells at 50 uM measured after 4 hrs in presence of fibronectin by crystal violet staining based assay; format: functional; settings: A-375, 4 h
In short: (§2)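 A375 cells treated with 50 μM compound, then allowed to adhere to fibronectin-coated dishes for varying times up to 4 h, with no-fibronectin comparison. Percentage of adhered cells scored by crystal violet. At least three independent experiments; mean and SD.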

A-375 [3] = assay: Inhibition of cell migration in human A375 cells at 50 uM after 24 hrs by 2D-migration assay in presence of 10% serum; format: functional; settings: A-375, 24 h
In short: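 Cells treated with 50 μM compound, then allowed to migrate 24 h toward 10% serum chemoattractant. Cells counted in a randomly chosen field per filter. At least three independent experiments; mean and SD.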

[4] = Antitumor activity against mouse B16F10 cells xenografted in C57BL/6 mouse assessed as reduction in tumor volume at 400 ug, ip administered on day 0 to 72 followed by tumor implantation on day 69 measured every 2 to 3 days relative to PBS-treated control; set-up: scale not given: the % may be the effect or the level left
A-375 [5] = assay: Antiinvasion activity in human A375 cells at 50 uM after 24 hrs in presence of cancer associated fibroblast by Boyden invasion assay; format: functional, cell-based; in short: as §1
A-375 [6] = assay: Inhibition of cell adhesion in human A375 cells at 50 uM measured from 1 to 3 hrs in presence of fibronectin by crystal violet staining based assay; format: functional; in short: as §2
A-375 [7] = assay: Induction of apoptosis in serum-starved human A375 cells after 24 hrs by AnnexinV/PI-staining based flow cytometric analysis; format: functional, cell-based
In short: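 A375 cells serum-starved, detached and held in suspension for 24 h with compound. Apoptotic fraction measured by Annexin V–PI staining. At least three independent experiments; mean and SD.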

A-375 [8] = assay: Inhibition of cell invasion in human A375 cells at 50 uM after 24 hrs by Boyden invasion assay in presence of 10% serum; format: functional; settings: A-375, 24 h
In short: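 Cells treated with 50 μM compound, then placed in Boyden chambers (8 μm pores) with Matrigel 3D barrier and allowed to invade toward 10% serum for 24 h. Cells crossing the filter counted. At least three independent experiments; mean and SD.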

| Structure (SMILES) | Activity (A-375 [1]) | inhibition at 50 µM (A-375 [2]) [%] | inhibition at 50 µM (A-375 [3]) [%] | Activity [4] [%] | Activity (A-375 [5]) | inhibition at 50 µM (A-375 [6]) [%] | Activity (A-375 [7]) | inhibition at 50 µM (A-375 [8]) [%] |
| --- | --- | --- | --- | --- | --- | --- | --- | --- |
| CC(C)=NOCC(=O)NCCCC[C@@H]1NC(=O)[C@H](CCCCNC(=O)CCCCC(=O)NCCCCCCO[C@H]2O[C@H](CO)[C@H](O)C3=C2SC[C@]2(C[C@@H](O)[C@@H](O)[C@@H]([C@H](O)CO)O2)O3)NC(=O)CNC(=O)[C@@H]2CCCN2C(=O)[C@H](CCCCNC(=O)CCCCC(=O)NCCCCCCO[C@@H]2O[C@@H](CO)[C@@H](O)C3=C2SC[C@@]2(C[C@@H](O)[C@@H](O)[C@@H]([C@H](O)CO)O2)O3)NC(=O)[C@H](C)NC(=O)[C@H](CCCCNC(=O)CCCCC(=O)NCCCCCCO[C@H]2O[C@H](CO)[C@H](O)C3=C2SC[C@]2(C[C@H](O)[C@H](O)[C@H]([C@@H](O)CO)O2)O3)NC(=O)CNC(=O)[C@@H]2CCCN2C(=O)[C@H](CCCCNC(=O)CCCCC(=O)NCCCCCCO[C@@H]2O[C@@H](CO)[C@@H](O)C3=C2SC[C@@]2(C[C@H](O)[C@H](O)[C@H]([C@@H](O)CO)O2)O3)NC1=O | Active | 50 | 30 | >50 | Active | ≤ 30 | Active | 30 |
| CCCOc1c2cc(CCCn3cc(CCO[C@H]4O[C@H](CO)[C@H](O)C5=C4SC[C@]4(C[C@@H](O)[C@@H](O)[C@@H]([C@@H](O)CO)O4)O5)nn3)cc1Cc1cc(CCCn3cc(CCO[C@H]4O[C@H](CO)[C@H](O)C5=C4SC[C@]4(C[C@@H](O)[C@@H](O)[C@@H]([C@@H](O)CO)O4)O5)nn3)cc(c1OCCC)Cc1cc(CCCn3cc(CCO[C@H]4O[C@H](CO)[C@H](O)C5=C4SC[C@]4(C[C@@H](O)[C@@H](O)[C@@H]([C@@H](O)CO)O4)O5)nn3)cc(c1OCCC)Cc1cc(CCCn3cc(CCO[C@H]4O[C@H](CO)[C@H](O)C5=C4SC[C@]4(C[C@@H](O)[C@@H](O)[C@@H]([C@@H](O)CO)O4)O5)nn3)cc(c1OCCC)C2 | Active | – | – | – | Active | – | – | – |
